Data from ChEMBL document CHEMBL1139725, “Synthesis and SAR of novel hydantoin derivatives as selective androgen receptor modulators” (2006).
Active and inactive are the calls of the source. The rule behind the calls is not given here.

Assays:
Rattus norvegicus [1] = assay: Inhibition of seminal vesicle weight in Sprague-Dawley rat at 2 mg/day, po relative to control; type: functional
Outline: (§1)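 Five-day antagonist assay in immature (about 50 g) castrated male Sprague–Dawley rats. Compound given po in 20% cyclodextrin once daily at 2 mg/day for 5 days, with testosterone propionate co-dosed sc in sesame oil at 0.1 mg/d ([…]). Read-out is % inhibition of testosterone-enhanced tissue weight, with vehicle control set to 100% and testosterone-alone control to 0%; n = 3/group.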

Rattus norvegicus [2] = assay: Inhibition of prostate weight in Sprague-Dawley rat at 2 mg/day, po relative to control; type: functional, Prostate gland; outline: as §1
Rattus norvegicus [3] = assay: Stimulation of prostate weight in Sprague-Dawley rat at 2 mg/day, po relative to testosterone; type: functional
Outline: (§2)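 Agonist mode of a five-day modified Hershberger assay in immature (about 50 g) castrated male Sprague–Dawley rats. Activity is % stimulation of tissue weight, with vehicle-treated control set to 0% and testosterone-alone control to 100%.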

Rattus norvegicus [4] = species: Rattus norvegicus; assay: Stimulation of levator ani muscle weight in Sprague-Dawley rat relative to testosterone; type: functional; outline: as §2
Rattus norvegicus [5] = species: Rattus norvegicus; assay: Stimulation of prostate weight in Sprague-Dawley rat relative to testosterone; type: functional, organism-based; details: Prostate gland
Outline: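 Immature castrated male Sprague–Dawley rats (about 50 g) were dosed for five days. Prostate weight was expressed as percent stimulation: vehicle-treated controls were set to 0% and testosterone-alone controls to 100%. The testosterone propionate reference was given subcutaneously at the nape of the neck at 5 mg/kg in sesame oil.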

Rattus norvegicus [6] = species: Rattus norvegicus; assay: Stimulation of prostate weight in Sprague-Dawley rat at 3 mg/day relative to testosterone; type: functional, Prostate gland; outline: as §2
Rattus norvegicus [7] = species: Rattus norvegicus; assay: Stimulation of levator ani muscle weight in Sprague-Dawley rat at 2 mg/day relative to testosterone; type: functional; outline: as §2
Rattus norvegicus [8] = assay: Stimulation of prostate weight in Sprague-Dawley rat at 5 mg/kg, sc; type: functional, Prostate gland; details: route subcutaneous
Outline: (§3)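 Testosterone propionate injected sc at the nape of the neck at 5 mg/kg in sesame oil, in immature (about 50 g) castrated male Sprague–Dawley rats in a five-day modified Hershberger assay. Read-out is stimulation of tissue weight.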

Rattus norvegicus [9] = assay: Stimulation of levator ani muscle weight Sprague-Dawley rat at 5 mg/kg, sc; type: functional; details: route subcutaneous; outline: as §3

## C[C@@]12CCCN1C(=S)N(c1ccc(Cl)c(Cl)c1)C2=O
Rattus norvegicus [1]
  Inhibition: 27%
Rattus norvegicus [2]
  Inhibition: 17%
Rattus norvegicus [3]; Prostate gland
  Activity: inactive
Rattus norvegicus [4]
  Activity: inactive
Rattus norvegicus [5]
  Activity: inactive

## C[C@]12CC(C(F)(F)F)=NN1C(=O)N(c1ccc(C#N)c(C(F)(F)F)c1)C2=O
Rattus norvegicus [2]
  Inhibition: 21%
Rattus norvegicus [6]
  Activity: 14%
Rattus norvegicus [4]
  Activity: 42%

## C[C@@]12CC(C(F)(F)F)=NN1C(=O)N(c1ccc(C#N)c(C(F)(F)F)c1)C2=O
Rattus norvegicus [2]
  Inhibition: 26%
Rattus norvegicus [6]
  Activity: 11%
Rattus norvegicus [4]
  Activity: 75%

## C[C@@]12CC(C(F)(F)F)=NN1S(=O)(=O)N(c1ccc(C#N)c(C(F)(F)F)c1)C2=O
Rattus norvegicus [2]
  Inhibition: 28%
Rattus norvegicus [3]
  Activity: 41%
Rattus norvegicus [7]
  Activity: 66%

## CN1CC2(C)C(=O)N(c3ccc(C#N)c(C(F)(F)F)c3)C(=O)N2C1=O (stereo unspecified)
Rattus norvegicus [1]
  Inhibition: 85%
Rattus norvegicus [2]
  Inhibition: 87%

## CC12CC(C(F)(F)F)=NN1C(=O)N(c1ccc([N+](=O)[O-])c(C(F)(F)F)c1)C2=O (stereo unspecified)
Rattus norvegicus [2]
  Inhibition: 39%
Rattus norvegicus [3]
  Activity: 51%
Rattus norvegicus [7]
  Activity: 73%

## CCOC(=O)C1=NN2C(=O)C(=O)N(c3ccc(C#N)c(C(F)(F)F)c3)C(=O)C2(C)C1 (stereo unspecified)
Rattus norvegicus [2]
  Inhibition: 15%
Rattus norvegicus [3]
  Activity: <10%
Rattus norvegicus [7]
  Activity: <10%

## CC12COC(=O)N1C(=O)N(c1ccc(C#N)c(C(F)(F)F)c1)C2=O (stereo unspecified)
Rattus norvegicus [1]
  Inhibition: 80%
Rattus norvegicus [2]
  Inhibition: 75%

## CC12COC(=O)N1C(=O)N(c1ccc(Cl)c(C(F)(F)F)c1)C2=O (stereo unspecified)
Rattus norvegicus [1]
  Inhibition: 51%
Rattus norvegicus [2]
  Inhibition: 55%

## C[C@@]12CCCN1C(=S)N(c1ccc(Cl)c(C(F)(F)F)c1)C2=O
Rattus norvegicus [1]
  Inhibition: <10%
Rattus norvegicus [2]
  Inhibition: 19%
Rattus norvegicus [4]
  Activity: inactive
Rattus norvegicus [5]
  Activity: inactive

## CCC(=O)O[C@H]1CC[C@H]2[C@@H]3CCC4=CC(=O)CC[C@]4(C)[C@H]3CC[C@]12C [TESTOSTERONE PROPIONATE]
Rattus norvegicus [8]
  Activity: 100%
Rattus norvegicus [9]
  Activity: 100%

## C[C@@]12CCCN1C(=S)N(c1ccc(C#N)c(C(F)(F)F)c1)C2=O
Rattus norvegicus [1]
  Inhibition: 95%
Rattus norvegicus [2]
  Inhibition: 78%
Rattus norvegicus [4]
  Activity: inactive
Rattus norvegicus [5]
  Activity: inactive

## CN1CC2(C)C(=O)N(c3ccc(Cl)c(C(F)(F)F)c3)C(=O)N2C1=O (stereo unspecified)
Rattus norvegicus [1]
  Inhibition: 85%
Rattus norvegicus [2]
  Inhibition: 77%

## CC12CNC(=O)N1C(=O)N(c1ccc(Cl)c(C(F)(F)F)c1)C2=O (stereo unspecified)
Rattus norvegicus [1]
  Inhibition: 19%
Rattus norvegicus [2]
  Inhibition: 33%

## CC12CNC(=O)N1C(=O)N(c1ccc(C#N)c(C(F)(F)F)c1)C2=O (stereo unspecified)
Rattus norvegicus [1]
  Inhibition: 86%
Rattus norvegicus [2]
  Inhibition: 79%

## C[C@@]12CCCN1C(=O)N(c1ccc(C#N)c(C(F)(F)F)c1)C2=O
Rattus norvegicus [1]
  Inhibition: <10%
Rattus norvegicus [2]
  Inhibition: 69%
Rattus norvegicus [4]
  Activity: inactive
Rattus norvegicus [5]
  Activity: inactive

## CCOC(=O)C1=NN2C(=O)N(c3ccc(C#N)c(C(F)(F)F)c3)C(=O)C2(C)C1 (stereo unspecified)
Rattus norvegicus [2]
  Inhibition: 16%
Rattus norvegicus [3]
  Activity: <10%
Rattus norvegicus [4]
  Activity: <10%

## CC(=O)Nc1ccc(C2=NN3C(=O)N(c4ccc(C#N)c(C(F)(F)F)c4)C(=O)C3(C)C2)cc1 (stereo unspecified)
Rattus norvegicus [2]
  Inhibition: 25%
Rattus norvegicus [3]
  Activity: <10%
Rattus norvegicus [7]
  Activity: 13%

## CC12CNC(=O)N1C(=O)N(c1ccc([N+](=O)[O-])c(C(F)(F)F)c1)C2=O (stereo unspecified)
Rattus norvegicus [1]
  Inhibition: 15%
Rattus norvegicus [2]
  Inhibition: 32%

## C[C@@]12CC(C(F)(F)F)=NN1C(=O)C(=O)N(c1ccc(C#N)c(C(F)(F)F)c1)C2=O
Rattus norvegicus [2]
  Inhibition: 27%
Rattus norvegicus [3]
  Activity: 12%
Rattus norvegicus [7]
  Activity: 21%

## C[C@@]12CC(C(F)(F)F)=NN1[S+]([O-])N(c1ccc(C#N)c(C(F)(F)F)c1)C2=O (stereo partly specified)
Rattus norvegicus [2]
  Inhibition: 41%
Rattus norvegicus [3]
  Activity: 58%
Rattus norvegicus [7]
  Activity: 117%

## C[C@@]12CCCN1C(=O)N(c1ccc(Cl)c(C(F)(F)F)c1)C2=O
Rattus norvegicus [1]
  Inhibition: <10%
Rattus norvegicus [2]
  Inhibition: 32%
Rattus norvegicus [4]
  Activity: inactive
Rattus norvegicus [5]
  Activity: inactive

## C[C@@]12CCCN1C(=O)N(c1ccc(Cl)c(Cl)c1)C2=O
Rattus norvegicus [1]
  Inhibition: 16%
Rattus norvegicus [2]
  Inhibition: 11%
Rattus norvegicus [3]; Prostate gland
  Activity: inactive
Rattus norvegicus [4]
  Activity: inactive
Rattus norvegicus [5]
  Activity: inactive

## CC12COC(=O)N1C(=O)N(c1ccc([N+](=O)[O-])c(C(F)(F)F)c1)C2=O (stereo unspecified)
Rattus norvegicus [1]
  Inhibition: 28%
Rattus norvegicus [2]
  Inhibition: 43%

## CCOC(=O)C1=NN2C(=O)N(c3ccc([N+](=O)[O-])c(C(F)(F)F)c3)C(=O)C2(C)C1 (stereo unspecified)
Rattus norvegicus [2]
  Inhibition: 35%
Rattus norvegicus [3]
  Activity: <10%
Rattus norvegicus [7]
  Activity: <10%

## CC12CC=NN1C(=O)N(c1ccc(C#N)c(C(F)(F)F)c1)C2=O (stereo unspecified)
Rattus norvegicus [2]
  Inhibition: 26%
Rattus norvegicus [3]
  Activity: <10%
Rattus norvegicus [7]
  Activity: <10%

## CC(O)(CS(=O)(=O)c1ccc(F)cc1)C(=O)Nc1ccc(C#N)c(C(F)(F)F)c1 (stereo unspecified) [BICALUTAMIDE]
Rattus norvegicus [1]
  Inhibition: 80%
Rattus norvegicus [2]
  Inhibition: 70%
Rattus norvegicus [4]
  Activity: inactive
Rattus norvegicus [5]
  Activity: inactive
